{"source": "paper PMC9587871", "about": "(Asian Pacific Journal of Cancer Prevention : APJCP, 2022)", "key": {"[1]": {"test_system": "Leukaemia K562 cancer cell line", "experiment": "SRB antiproliferative assay, K562", "type": "cell-based"}, "[2]": {"test_system": "breast MCF7 cancer cell line", "experiment": "SRB antiproliferative assay, MCF7", "type": "cell-based"}, "[3]": {"test_system": "colorectal HT29 cancer cell line", "experiment": "SRB antiproliferative assay, HT29", "type": "cell-based"}, "[4]": {"experiment": "DPPH radical scavenging assay", "settings": "30 minutes incubations; n=4"}, "[5]": {"test_system": "LPS-induced NO production in RAW 264.7 macrophages (Nitric oxide synthase)", "experiment": "Griess assay of LPS-induced NO production in RAW 264.7 macrophages", "type": "cell-based", "settings": "read-out: NOS- IC50 value, LPS-prompted RAW264.7 macrophages, 24h incubations, n=4", "outline": "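LPS-stimulated RAW264.7 macrophages exposed to the test compound; NO read by Griess assay. IC50 calculated within the tested dose range. Indomethacin used as reference. Data are mean ± SD of 4 independent replicates.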"}}, "note": "Where “and” joins values, the source holds several entries; their conditions need not be identical. Identical values can stand only once. Like-named read-outs stand apart in the source and are kept apart here.", "data": [{"smiles": "N.N.[Cl][Pt][Cl]", "note": "[Cisplatin]", "values": [{"measurement": "IC50", "setting": "[1]; read-out: Cytotoxicity (as of %Control) IC50 value, K562, 72 h incubations, n=4, NI is lack of cytotoxicity within the tested 0.1-200 μg/mL range", "value": "180 ± 21", "unit": "µM"}, {"measurement": "IC50", "setting": "[1]; read-out: Cytotoxicity (as of %Control) IC50 value, K562, 72 h incubations, n=4, NI is lack of cytotoxicity within the tested 0.1-200 μg/mL range, listed as cisplatin", "value": 180, "unit": "µM"}, {"measurement": "IC50", "setting": "[2]; read-out: Cytotoxicity (as of %Control) IC50 value, MCF7, 72 h incubations, n=4", "value": "28.1 ± 4.4", "unit": "µM"}, {"measurement": "IC50", "setting": "[2]; read-out: Cytotoxicity (as of %Control) IC50 value, MCF7, 72 h incubations, n=4, listed as cisplatin", "value": 28, "unit": "µM"}, {"measurement": "IC50", "setting": "[3]; read-out: Cytotoxicity (as of %Control) IC50 value, HT29, 72 h incubations, n=4", "value": "45.1 ± 7.9", "unit": "µM"}, {"measurement": "IC50", "setting": "[3]; read-out: Cytotoxicity (as of %Control) IC50 value, HT29, 72 h incubations, n=4, listed as cisplatin", "value": 45, "unit": "µM"}]}, {"smiles": "O=C1O[C@H]([C@@H](O)CO)C(O)=C1O", "note": "[Ascorbic acid]", "values": [{"measurement": "DPPH radical scavenging IC50 value", "setting": "[4]", "value": "(21.83±1.10) μg/mL"}]}, {"smiles": "COc1ccc2c(c1)c(CC(=O)O)c(C)n2C(=O)c1ccc(Cl)cc1", "note": "[Indomethacin]", "values": [{"measurement": "IC50", "setting": "[5]; Mus musculus, RAW264.7, 24 h", "value": "120 µM and 42.8 µg/mL"}, {"measurement": "IC50", "setting": "[5]", "value": "119 ± 3.02", "unit": "µM"}]}]}
